Test results as given in article PMC2774150 (Apmis, 2008).
Entries after “also recorded” stand apart in the source; their conditions may differ. Where two headings read alike, the source gives them in different places.

Tests used:
[1] = tested on: acetylated H4 in A2780 ovarian cancer cells; test: H4 acetylation by immunohistochemistry in paraffin-embedded A2780 cell blocks; type: cell-based, human; conditions: 1 μM for 1 h
[2] = tested on: H4 acetylation in A2780 ovarian cancer model; test: Experiment 1: H4 acetylation in vivo, A2780 xenograft; parameters: species or system NMRI nude mice; conditions: 100 mg/kg single i.v., 1 h
In short: (§1)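 Female NMRI nude mice, 6–8 weeks old, received about 10^7 cells with matrigel s.c. into the flank under Hypnorm/Dormicum. They were given 100 mg/kg test compound i.v. or vehicle (L-arginine 200 mg/kg in isotonic sterile saline) and killed after 1 h. Formalin-fixed, paraffin-embedded tumors were immunostained for acetylated H4 (mouse monoclonal T25, acetyl-Lys8/Lys12, 1:13,000; TEG pH 9 retrieval; EnVision+/DAB) and scored 0–3.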

[3] = tested on: H4 acetylation in HCT-116 colon cancer model; test: Experiment 1: H4 acetylation in vivo, HCT-116 xenograft; parameters: species or system NMRI nude mice; conditions: 100 mg/kg single i.v., 1 h
In short: as §1

[4] = tested on: H4 acetylation in A548 lung cancer model; test: Experiment 1: H4 acetylation in vivo, A549 xenograft; parameters: species or system NMRI nude mice; conditions: 100 mg/kg single i.v., 1 h
In short: as §1

[5] = tested on: H4 acetylation in PC-3 prostate cancer model; test: Experiment 1: H4 acetylation in vivo, PC-3 xenograft; parameters: species or system NMRI nude mice; conditions: 100 mg/kg single i.v., 1 h
In short: as §1

[6] = tested on: H4 acetylation in MCF-7 model; test: Experiment 1: H4 acetylation in vivo, MCF-7 xenograft; parameters: species or system NMRI nude mice; conditions: 100 mg/kg single i.v., 1 h
In short: as §1

[7] = tested on: acetylated H4 in A2780 xenograft; test: Experiment 2: H4 acetylation in A2780 biopsies and representative tumors; type: in vivo, NMRI nude mice; conditions: 100 mg/kg i.v., 1 h, A2780, Fig. 4A
In short: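 Mice bearing HCT-116, A2780, PC-3 or MCF-7 tumors (500–1000 mg) received 100 mg/kg test compound i.v. or vehicle and were killed after 1 h. Biopsies were taken with an 18G needle, aspirating while rotating. Biopsies and the remaining tumor were formalin-fixed, paraffin-embedded and stained with anti-acetyl-H4 T25 (1:13,000). Staining was scored negative, weak, moderate or strong (0–3).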

[8] = tested on: H4 acetylation in A2780 biopsies and tumors; test: Experiment 3: time dependence of H4 acetylation in A2780 biopsies and tumors; type: in vivo, NMRI nude mice; conditions: for H4 acetylation, 1 h biopsy / H4 acetylation, 2 h biopsy / H4 acetylation, 3 h biopsy / H4 acetylation, 3 h tumor / H4 acetylation, 6 h biopsy / H4 acetylation, 6 h tumor: individual mice
In short: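 Sixteen NMRI nude mice with small (300–400 mg) or large (1500–1800 mg) A2780 s.c. tumors received 100 mg/kg test compound i.v. at time zero. A pretreatment biopsy (large tumors only) and one post-dose 18G needle biopsy (1–6 h) were taken under isoflurane. Whole tumors were excised at 3, 6 or 24 h. Paraffin sections were stained with T25 anti-acetyl-H4 (1:13,000) and scored 0–3.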

[9] = tested on: p21 expression in A2780 xenograft; test: Experiment 3: p21 expression in A2780 biopsies and tumors; type: in vivo, NMRI nude mice
In short: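 In A2780 xenografts (small 300–400 mg or large 1500–1800 mg), mice received 100 mg/kg test compound i.v. Pretreatment (large tumors) and post-dose needle biopsies were taken between 1 and 6 h; whole tumors were taken at 3, 6 or 24 h. Paraffin sections were immunostained for p21 (monoclonal EA10, 1:80; TEG pH 9 retrieval; EnVision+/DAB) and nuclear versus cytoplasmic staining was recorded.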

[10] = tested on: H4 acetylation in A2780 xenograft tumor; test: Experiment 4: H4 acetylation score in A2780 tumor; type: in vivo, NMRI nude mice
In short: (§2)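 Groups of 3–4 NMRI nude mice with s.c. A2780 xenografts (500–1000 mg) received a single 200 mg/kg test compound dose i.v. or vehicle (L-arginine 400 mg/kg in isotonic sterile saline). Mice were killed at 15 min, 30 min, 1, 2 or 3 h. Tumor and spleen were halved, and one part was immunostained with T25 anti-acetyl-H4. Scores were 0–3 per mouse, averaged per time point.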

H4 acetylation in spleen = test: Experiment 4: H4 acetylation score in spleen; type: in vivo, NMRI nude mice; conditions: 200 mg/kg i.v.
In short: as §2

[11] = Experiment 4: belinostat in plasma, tumor and spleen by LC-MS/MS; type: in vivo, NMRI nude mice
In short: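 A2780 xenograft mice received 200 mg/kg i.v. once; lithium-heparin plasma, tumor and spleen were collected at 15 min–3 h. Plasma was protein-precipitated with a 13C-labelled internal standard, dried and redissolved in 10% HCOOH/ACN. Tissues were homogenized in water/ACN/methanol containing internal standard (1 μg/ml). Analysis used LC-MS/MS on UPLC C18 (0.05% HCOOH/ACN, 5 min gradient, 0.5 ml/min), reporting ng/ml plasma and ng/g tissue.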

[12] = tested on: H4 acetylation in peripheral canine blood; conditions: 10 min after i.v. infusion given over 45 min, total dose 50 mg/kg; cited from earlier work
[13] = tested on: H4 acetylation in histones extracted from A2780 cells; conditions: cited from earlier work
[14] = tested on: H4 acetylation in peripheral blood from A2780 xenografts; conditions: 3 h after treatment, 40 mg/kg i.p.; cited from earlier work
[15] = cited from earlier work
[16] = tested on: histone acetylation in peripheral blood lymphocytes; conditions: clinical study; cited from earlier work
[17] = 100 mg/kg i.v., large tumors (1500–1800 mg)
[18] = 100 mg/kg i.v., small tumors (300–400 mg)
[19] = 200 mg/kg i.v., individual mice
[20] = 200 mg/kg i.v., individual mice, listed as Belinostat
[21] = single treatment 200 mg/kg i.v.
[22] = individual mice, listed as Belinostat

## O=C(/C=C/c1cccc(S(=O)(=O)Nc2ccccc2)c1)NO [belinostat]
[1]
  H4 acetylation: strong (strong (score=3))
[2]
  H4 acetylation signal: strongest signal
[3]
  H4 acetylation: caused H4 acetylation
[4]
  H4 acetylation: caused H4 acetylation
[5]
  H4 acetylation: Weak
[6]
  H4 acetylation: Weak
[7]
  H4 acetylation in both biopsies and tumors: strong (III) or moderate (IV)
[8]; 100 mg/kg i.v.
  H4 acetylation after 6 and 24 h: weak or no
  H4 acetylation, general findings at 3 h: weak or moderate
[8]; 100 mg/kg i.v., 1 h after treatment
  H4 acetylation in biopsy, same mouse (Fig. 4B): strong (strong (score=3))
[8]; 100 mg/kg i.v., 3 h after treatment
  removed tumors with strong H4 acetylation: 1/10
[8]; 100 mg/kg i.v., Experiment 3, not extended at 200 mg/kg
  acetylation period: 1 to 2 h
[8]; 100 mg/kg i.v., after 3 h
  H4 acetylation in tumor, same mouse (Fig. 4B): weak (weak (score=1))
[8]; [17]
  H4 acetylation, 1 h biopsy: Strong
  H4 acetylation, 2 h biopsy: Strong
  H4 acetylation, 3 h biopsy: Strong
  H4 acetylation, 3 h tumor: Moderate and Weak
  H4 acetylation, 6 h biopsy: Weak
  H4 acetylation, 6 h tumor: Weak
[8]; 100 mg/kg i.v., n=4
  H4 acetylation, all biopsies collected 2 h after treatment: strong (strong (score=3))
[8]; 100 mg/kg i.v., n=5
  H4 acetylation, all biopsies collected 1 h after treatment: strong (strong (score=3))
[8]; [18]
  H4 acetylation, 1 h biopsy: Strong
  H4 acetylation, 2 h biopsy: Strong
  H4 acetylation, 3 h biopsy: Moderate; also recorded: Strong
  H4 acetylation, 3 h tumor: Weak and Moderate and Strong
  H4 acetylation, 6 h biopsy: Weak
  H4 acetylation, 6 h tumor: Weak
[8]; after treatment, A2780 xenograft
  time at which H4 acetylation reached base line level: 3 h
[9]; 100 mg/kg i.v., 2 h, one of four biopsies
  biopsies with moderate cytoplasmic p21 expression: 25%
[9]; 100 mg/kg i.v., 3 h, 10 tumors
  tumors with strong cytoplasmic p21 expression: 10%
  tumors with weak cytoplasmic p21 expression: 50%
[9]; 100 mg/kg i.v., 6 h
  cytoplasmic p21 expression, all biopsies removed after 6 h: moderate-to-strong
[9]; 100 mg/kg i.v., 6 h, four tumors
  tumors with strong cytoplasmic p21 expression: 25%
[9]; 100 mg/kg i.v., 24 h
  cytoplasmic p21 expression after 24 h: disappeared
[9]; after belinostat treatment
  time of p21 induction in the cytoplasm: about 3 h
[10]; [19]
  H4 acetylation (score), tumor, 15 min: weak-to-moderate
  H4 acetylation (score), tumor, 1 h: strong (strong (score=3))
  H4 acetylation (score), tumor, 3 h: weak and moderate
[10]; [20]
  H4 acetylation (score), tumor, 15 min: Moderate (2); also recorded: No (0); also recorded: Weak (1)
  H4 acetylation (score), tumor, 30 min: Moderate (2); also recorded: Strong (3); also recorded: Weak (1)
  H4 acetylation (score), tumor, 1 h: Strong (3)
  H4 acetylation (score), tumor, 2 h: Moderate (2); also recorded: Strong (3)
  H4 acetylation (score), tumor, 3 h: Moderate (2); also recorded: Weak (1)
[10]; 200 mg/kg i.v., score 0-3
  H4 acetylation score, tumor, mean, 15 min: 1.25
  H4 acetylation score, tumor, mean, 30 min: 2
  H4 acetylation score, tumor, mean, 1 h: 3
  H4 acetylation score, tumor, mean, 2 h: 2.33
  H4 acetylation score, tumor, mean, 3 h: 1.67
[10]; [21]
  time at which increased acetylated H4 was detected in tumor tissue: 15 min
  time of maximal H4 acetylation level: 1 h
H4 acetylation in spleen; individual mice
  H4 acetylation (score), spleen, 2 h: Moderate (2)
H4 acetylation in spleen; [22]
  H4 acetylation (score), spleen, 15 min: Moderate (2); also recorded: Weak (1)
  H4 acetylation (score), spleen, 30 min: Strong (3); also recorded: Moderate (2)
  H4 acetylation (score), spleen, 1 h: Strong (3); also recorded: Moderate (2)
  H4 acetylation (score), spleen, 3 h: Weak (1); also recorded: No (0)
H4 acetylation in spleen; score 0-3
  H4 acetylation score, spleen, mean, 15 min: 1.5
  H4 acetylation score, spleen, mean, 30 min: 2.5
  H4 acetylation score, spleen, mean, 1 h: 2.75
  H4 acetylation score, spleen, mean, 2 h: 2
  H4 acetylation score, spleen, mean, 3 h: 0.67
[11]; 200 mg/kg i.v. single dose
  distribution to tumor and spleen tissue: similar
[11]; 200 mg/kg i.v., 1 h after treatment, Fig. 8
  belinostat plasma concentration at maximal acetylation: above 10^3 ng/ml
[12]
  H4 acetylation in peripheral canine blood: increased
[13]; 30 min after treatment with 1 μM
  H4 acetylation in histones extracted from A2780 cells: increased
[13]; 3 h after treatment, 1 μM
  H4 acetylation in histones extracted from A2780 cells: returned to base line levels
[14]
  H4 acetylation in peripheral blood from A2780 xenografts: returned to base line levels

## Nc1ccccc1NC(=O)c1ccc(CNC(=O)OCc2cccnc2)cc1 [MS-275]
[15]
  pharmacokinetics (linearity): linear, dose-independent

## O=C(CCCCCCC(=O)Nc1ccccc1)NO [vorinostat, suberoylanilide hydroxamic acid]
[15]; dose proportional increases in Cmax and AUC
  pharmacokinetics (linearity): linear
[16]
  half-life of acetylated histones at higher doses: increased
